What all share (format): functional
One assay concerns HT-29. The assay is described as follows: Cytotoxicity against human HT-29 colon cell line. The following applies: read-out: ED50 (the source's name). In short, it runs like this:
(§1)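 MTT colorimetric assay run in the Purdue Cell Culture Laboratory. Poorly water-soluble compounds were serially diluted in DMSO and added as 0.5 μL aliquots per well. Cells were incubated with compound for 6 days before MTT was added. […] The reported ED50 is the mean of two determinations.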

In the next assay the test system is MLM. As to the kind of experiment: Cytotoxicity against human MLM melanoma cell line. The following applies: read-out: ED50 (the source's name). The method in brief:
as §1

The test system of the next assay is A549. The assay is described as follows: Compound was evaluated for cytotoxicity against human A-549 non-small cell lung cancer cell line. The following applies: read-out: ED50 (the source's name). The method in brief: as §1
The species named for a further assay is Bos taurus. The assay is described as follows: Inhibition of tubulin polymerization. In short, it runs like this: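 Bovine brain tubulin, purified to electrophoretic homogeneity, was preincubated at 37 °C with a range of compound concentrations and then chilled on ice. GTP was added and polymerization followed at 37 °C by turbidity at 350 nm. Extent was read at 20 min against two controls per experiment, and IC50 was determined graphically. Actives were run in ≥3 independent assays, inactives (IC50 > 40 μM) in ≥2.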

The next assay relates to MCF7. The assay is described as follows: Cytotoxicity against human MCF-7 breast cancer cell line. As to conditions: read-out: ED50 (the source's name). In short, it runs like this: as §1
The test system of another assay is SK-MEL-5. The assay is described as follows: Compound was evaluated for cytotoxicity against human SKMEL-5 melanoma cell line. As to conditions: read-out: ED50 (the source's name). In short, it runs like this:
as §1

For `CCCOc1ccc(CCc2cc(OC)c(OC)c(OC)c2)cc1`, the EC50 in the assay on HT-29 worked out at 6400 nM; with MLM it was 15 µM; in the assay on A549 it was 7.2 µM; with MCF7 it was 3.9 µM; in the assay on SK-MEL-5, 6700 nM. The same compound displayed an IC50 in the assay filed under Bos taurus above 40 µM.
Regarding `COc1cc(/C=C/c2ccc(C)cc2)cc(OC)c1OC`, the EC50 came to 900 nM with HT-29; 6.3 µM in the assay with MLM; 1.1 µM with A549; 1.9 µM in the assay with MCF7; 800 nM in the assay on SK-MEL-5. In the assay listed under Bos taurus, this compound gave a 50% inhibitory concentration (IC50) above 40 µM.
For `CCc1ccc(CCc2cc(OC)c(OC)c(OC)c2)cc1`, the EC50 in the assay with HT-29 was 16 nM; with MLM, 0.27 µM; in the assay with A549, 0.088 µM; in the assay on MCF7, 0.16 µM; with SK-MEL-5 it was 47 nM. In the assay filed under Bos taurus, this compound registered a half-inhibitory concentration (IC50) of 18 µM.
As to `COc1ccc(/C=C\c2ccc(OC)c(OC)c2)cc1` [7Z-3,4,4'-TRIMETHOXYSTILBENE], the EC50 with HT-29 was above 25000 nM; in the assay on MLM, above 25 µM; in the assay on A549, above 25 µM; with MCF7, above 25 µM; in the assay on SK-MEL-5, above 25000 nM. The compound further came in with an IC50 in the assay listed under Bos taurus of 18 µM.
In the case of `COc1ccc(C(O)c2cc(OC)c(OC)c(OC)c2)cc1` (stereo not given), the EC50 in the assay on HT-29 came out at 1200 nM; in the assay on MLM, 16.8 µM; in the assay on A549 it was 1.5 µM; in the assay on MCF7, 1.9 µM; with SK-MEL-5, 1500 nM. In the assay listed under Bos taurus, the IC50 is above 40 µM.
As to `CCN(CC)CCOC(=O)/C(=C/c1ccc(OC)cc1)c1cc(OC)c(OC)c(OC)c1`, the EC50 in the assay with HT-29 is 2800 nM; in the assay with MLM it was above 25 µM; with A549, 1.8 µM; in the assay on MCF7 it was 2.1 µM; in the assay with SK-MEL-5 it was 2700 nM. This compound also showed an IC50 in the assay filed under Bos taurus above 40 µM.
Take `CCNC(=O)/C(=C/c1ccc(OC)cc1)c1cc(OC)c(OC)c(OC)c1`: the EC50 is 1800 nM with HT-29; above 25 µM with MLM; 3.4 µM in the assay on A549; 3.7 µM in the assay with MCF7; 7050 nM with SK-MEL-5. In the assay filed under Bos taurus, this compound had an IC50 above 40 µM.
Consider `COc1ccc2c(ccc3cc(OC)c(OC)c(OC)c32)c1`, for which the EC50 in the assay on HT-29 was above 25000 nM; with MLM, above 25 µM; in the assay on A549, above 25 µM; with MCF7, above 25 µM; in the assay on SK-MEL-5, above 25000 nM. The same compound yielded an IC50 in the assay listed under Bos taurus above 40 µM.
In the case of `COc1ccc(/C=C/c2cc(OC)cc(OC)c2)cc1` [TRISMETHOXYRESVERATROL], the EC50 in the assay on HT-29 is 6900 nM; in the assay on MLM it was above 25 µM; in the assay on A549 it was 7.5 µM; in the assay on MCF7, 9.7 µM; in the assay with SK-MEL-5 it was 880 nM. The compound also had an IC50 in the assay listed under Bos taurus above 40 µM.
As for `COc1ccc2ccc3cc(OC)c(OC)c(OC)c3c2c1`, the EC50 was 1100 nM with HT-29; above 25 µM in the assay with MLM; above 25 µM in the assay on A549; above 25 µM in the assay on MCF7; 12500 nM in the assay on SK-MEL-5. In the assay filed under Bos taurus, this compound registered an IC50 above 40 µM.
`COc1ccc(/C(=C\c2cc(OC)c(OC)c(OC)c2)C(=O)O)cc1`: the EC50 with HT-29 is 5900 nM; in the assay with MLM it was above 25 µM; with A549, 5.2 µM; in the assay with MCF7 it was 1.9 µM; in the assay with SK-MEL-5, 2300 nM. Moreover, the IC50 in the assay filed under Bos taurus was above 40 µM.
For `CCN(CC)CCOC(=O)/C(=C/c1cccc(OC)c1)c1cc(OC)c(OC)c(OC)c1`, the EC50 with HT-29 is above 25000 nM; with MLM, above 25 µM; in the assay with A549 it was 7.7 µM; with MCF7, 10.4 µM; in the assay on SK-MEL-5 it was 6700 nM. Further, the IC50 in the assay filed under Bos taurus is above 40 µM.
In the case of `COc1cc(/C=C\c2ccc(SC)cc2)cc(OC)c1OC`, the EC50 in the assay on HT-29 is 0.0018 nM; in the assay with MLM, 0.0033 µM; in the assay with A549, 0.00019 µM; with MCF7, 0.0054 µM; in the assay on SK-MEL-5, 0.004 nM. In the assay filed under Bos taurus, this compound gave a half-maximal inhibitory concentration (IC50) of 6.2 µM.
As to `COc1cccc(/C=C(/C(=O)O)c2cc(OC)c(OC)c(OC)c2)c1`, the EC50 in the assay with HT-29 was 120 nM; with MLM, above 25 µM; in the assay with A549 it was 0.025 µM; in the assay with MCF7 it was above 25 µM; in the assay on SK-MEL-5, 50 nM. In the assay filed under Bos taurus, this compound showed an IC50 above 40 µM.
For the compound `COc1ccc(/C=C\c2cc(OC)cc(OC)c2)cc1` [8Z-3,4',5-TRIMETHOXYSTILBENE], the EC50 turned out to be 340 nM in the assay with HT-29; 0.098 µM in the assay with MLM; 0.13 µM with A549; 0.16 µM in the assay with MCF7; 420 nM in the assay with SK-MEL-5. Further, half-maximal inhibition in the assay listed under Bos taurus (IC50) was put at 3.8 µM.
Turning to `COc1ccc(CCc2cc(OC)c(OC)c(OC)c2)cc1`, the EC50 in the assay with HT-29 turned out to be 2500 nM; in the assay on MLM, 1.8 µM; in the assay on A549 it was 1.8 µM; in the assay with MCF7, 1.6 µM; in the assay on SK-MEL-5, 1400 nM. Moreover, 7.9 µM corresponded to half-maximal inhibition in the assay listed under Bos taurus (IC50).
`COc1ccc2c(c1)CN1CCc3c(cc(OC)c(OC)c3OC)C1C2` (stereo not given): the EC50 in the assay on HT-29 is above 25000 nM; in the assay on MLM, above 25 µM; in the assay on A549, above 25 µM; in the assay with MCF7 it was above 25 µM; with SK-MEL-5, above 25000 nM. For the same compound, in the assay filed under Bos taurus, the IC50 was above 40 µM.
As to `COc1ccc(C(=O)c2c3cc(OC)c(OC)c(OC)c3cc[n+]2C)cc1`, the EC50 with HT-29 was above 25000 nM; with MLM, above 25 µM; in the assay with A549 it was above 25 µM; in the assay on MCF7 it was above 25 µM; in the assay on SK-MEL-5, above 25000 nM. For the same compound, in the assay filed under Bos taurus, the IC50 was above 40 µM.
`COc1ccc(C(Cc2cc(OC)c(OC)c(OC)c2)C(=O)O)cc1` (stereo not given): the EC50 with HT-29 was 9400 nM; in the assay with MLM, above 25 µM; in the assay on A549, 14.3 µM; with MCF7, above 25 µM; in the assay on SK-MEL-5, 7400 nM. The compound further yielded an IC50 in the assay listed under Bos taurus above 40 µM.
Consider `COc1ccc(/C=C\c2cc(OC)c(OC(C)=O)c(OC)c2)cc1`, for which the EC50 in the assay with HT-29 was 8700 nM; in the assay on MLM, above 25 µM; with A549, 21.5 µM; in the assay on MCF7, above 25 µM; with SK-MEL-5, 600 nM. The compound also displayed an IC50 in the assay filed under Bos taurus of 24 µM.
As to `COc1ccc(/C=C\c2cc(OC)c(OCc3ccccc3)c(OC)c2)cc1`, the EC50 was 950 nM with HT-29; above 25 µM in the assay on MLM; 1.04 µM with A549; 1.92 µM in the assay on MCF7; 610 nM with SK-MEL-5. Further, the IC50 in the assay listed under Bos taurus was above 40 µM.
With `COc1cc(CCc2ccc(C)cc2)cc(OC)c1OC`, the EC50 was found to be 100 nM in the assay with HT-29; 1.4 µM in the assay on MLM; 0.18 µM in the assay with A549; 0.22 µM in the assay with MCF7; 270 nM in the assay on SK-MEL-5. The same compound registered a 50% inhibitory concentration (IC50) in the assay filed under Bos taurus of 21 µM.
In the case of `COc1ccc(C2Cc3cc(OC)c(OC)c(OC)c3C2)cc1` (stereo not given), the EC50 in the assay with HT-29 is 12800 nM; in the assay on MLM, above 25 µM; in the assay on A549, above 25 µM; in the assay with MCF7 it was above 25 µM; in the assay on SK-MEL-5, 19500 nM. This compound also gave an IC50 in the assay filed under Bos taurus above 40 µM.
As for `CCCOc1ccc(/C=C/c2cc(OC)c(OC)c(OC)c2)cc1`, the EC50 in the assay with HT-29 is above 25000 nM; in the assay on MLM it was above 25 µM; in the assay with A549, 9.2 µM; with MCF7, 12.5 µM; in the assay on SK-MEL-5, above 25000 nM. Also, in the assay filed under Bos taurus, the IC50 was above 40 µM.
As to `CCN(CC)CCOc1ccc(CCc2cc(OC)c(OC)c(OC)c2)cc1`, the EC50 with HT-29 was 5200 nM; with MLM, above 25 µM; with A549, 6.8 µM; with MCF7, 4.3 µM; in the assay on SK-MEL-5, 8500 nM. In the assay listed under Bos taurus, this compound yielded an IC50 above 40 µM.
